Source: ChEMBL document CHEMBL5705899 (Biochem J, 2014)
Calls of active or inactive are those of the source. No cut-off for these calls is given here.

Assays:
[1] = biological target: Maternal embryonic leucine zipper kinase (Homo sapiens) (UniProt Q14680); experiment: Inhibition of human MELK at 1 uM using RBER-CHKtide as substrate in presence of 33P-ATP by ProQinase assay
[2] = biological target: Serine/threonine-protein kinase BRSK2 (Homo sapiens) (UniProt Q8IWQ3); experiment: Inhibition of recombinant human N-terminal His6-tagged BRSK2 (2 to 674 residues) expressed in baculovirus infected Sf21 cells assessed as remaining activity at 1 uM using KKLNRTLSFAEPG as substrate incubated for 30 mins in presence of [gamma-33P]ATP by filter binding method relative to control
[3] = biological target: Phosphatidylinositol 4-phosphate 3-kinase C2 domain-containing subunit beta (Homo sapiens, UniProt O00750); experiment: Inhibition of human PIK3C2B using PIP2/PS as substrate by ADP-Glo assay
[4] = biological target: PI3K p110 beta/p85 alpha (Homo sapiens) (UniProt P27986+P42338); experiment: Inhibition of recombinant human N-terminal His6-tagged PI3Kbeta (1 to 1070 residues)/p85A (1 to 724 residues) expressed in baculovirus expression system at 1 uM using diC8 PIP2 as substrate incubated for 60 mins by ADP-Glo assay
[5] = biological target: Vascular endothelial growth factor receptor 2 (Homo sapiens) (UniProt P35968); experiment: Inhibition of human VEGFR2 at 1 uM using polyEY as substrate in presence of 33P-ATP by ProQinase assay
[6] = biological target: Serine/threonine-protein kinase PLK3 (Homo sapiens) (UniProt Q9H4B4); experiment: Inhibition of human PLK3 at 1 uM using casein as substrate in presence of 33P-ATP by ProQinase assay
[7] = biological target: Mitogen-activated protein kinase 14 (Homo sapiens) (UniProt Q16539); experiment: Inhibition of recombinant human N-terminal GST-tagged P38alpha (1 to 360 residues) expressed in Escherichia coli assessed as remaining activity at 1 uM using MBP as substrate incubated for 30 mins in presence of [gamma-33P]ATP by filter binding method relative to control
[8] = biological target: Serine/threonine-protein kinase Nek2 (Homo sapiens) (UniProt P51955); experiment: Inhibition of human NEK2 at 1 uM using RB-CTF as substrate in presence of 33P-ATP by ProQinase assay
[9] = tested on: U2OS; experiment: Inhibition of PI3K in human U2OS cells expressing FLAG-tagged SGK3 assessed as reduction in AKT phosphorylation at T308 residues at 0.01 to 1 uM 1 hr by immunoblot analysis; assay type: cell-based; conditions: dose 0.01-1 µM
How it was run: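 Flp-In T-REx U2OS cells were grown in McCoy medium with 10% FBS. Expression of C-terminally FLAG-tagged full-length SGK3 was induced with 0.01 mg/ml doxycycline for 24 h. Cells were treated with inhibitor for 1 h and lysed in phosphatase-inhibitor buffer. Lysates were cleared at 16000 g for 10 min at 4°C, protein was measured by Bradford, and phosphorylation was read by immunoblot with ECL detection.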

[10] = biological target: MAP/microtubule affinity-regulating kinase 3 (Homo sapiens) (UniProt P27448); experiment: Inhibition of human MARK3 at 1 uM using RBER-CHKtide as substrate in presence of 33P-ATP by ProQinase assay
[11] = biological target: Protein kinase C alpha type (Homo sapiens) (UniProt P17252); experiment: Inhibition of recombinant human N-terminal GST-tagged PKCA (2 to 351 residues) expressed in Escherichia coli assessed as remaining activity at 1 uM using kKemptide as substrate incubated for 30 mins in presence of [gamma-33P]ATP by filter binding method relative to control
[12] = biological target: Mitogen-activated protein kinase kinase kinase kinase 5 (Homo sapiens) (UniProt Q9Y4K4); experiment: Inhibition of MAP4K5 (unknown origin) assessed as remaining activity at 1 uM relative to control
How it was run: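 Dundee panel of 140 protein kinases, tested at a single 1 μM concentration. Each assay was run in triplicate. Remaining activity is expressed relative to a control reaction without inhibitor, as mean ± S.D. Conditions for each kinase were those of the screening centre.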

[13] = biological target: Beta-adrenergic receptor kinase 1 (Homo sapiens) (UniProt P25098); experiment: Inhibition of human GRK2 at 1 uM using casein as substrate in presence of 33P-ATP by ProQinase assay
[14] = biological target: Dual specificity protein kinase CLK2 (Homo sapiens) (UniProt P49760); experiment: Inhibition of recombinant human N-terminal GST-tagged CLK2 (138 to 499 residues) expressed in baculovirus infected Sf21 cells assessed as remaining activity at 1 uM using RNRYRDVSPFDHSR as substrate incubated for 30 mins in presence of [gamma-33P]ATP by filter binding method relative to control
[15] = biological target: Aurora kinase B (Homo sapiens) (UniProt Q96GD4); experiment: Inhibition of human AuroraB at 1 uM using bio-4xCHKT as substrate in presence of 33P-ATP by ProQinase assay
[16] = biological target: Myosin light chain kinase, smooth muscle (Homo sapiens) (UniProt Q15746); experiment: Inhibition of recombinant human N-terminal GST-tagged SmMLCK (475 to 838 residues) expressed in Escherichia coli assessed as remaining activity at 1 uM using KKRPQRATSNVFA as substrate incubated for 30 mins in presence of [gamma-33P]ATP by filter binding method relative to control
[17] = biological target: Mitogen-activated protein kinase 13 (Homo sapiens) (UniProt O15264); experiment: Inhibition of human p38delta at 1 uM using RBER-CHKtide as substrate in presence of 33P-ATP by ProQinase assay
[18] = biological target: Serine/threonine-protein kinase WNK1 (Homo sapiens) (UniProt Q9H4A3); experiment: Inhibition of human WNK1 at 1 uM using 3xChocktide-PKC as substrate in presence of 33P-ATP by ProQinase assay
[19] = biological target: Serine/threonine-protein kinase PAK 3 (Homo sapiens) (UniProt O75914); experiment: Inhibition of human PAK3 at 1 uM using bio-4xCHKT as substrate in presence of 33P-ATP by ProQinase assay
[20] = biological target: Phosphatidylinositol 4,5-bisphosphate 3-kinase catalytic subunit gamma isoform (Homo sapiens, UniProt P48736); experiment: Inhibition of PI3Kgamma (unknown origin) using PtdIns(4,5)P2 as substrate preincubated for 20 mins followed by substrate addition and measured after 80 mins by Kinase-Glo assay
[21] = biological target: Dual specificity mitogen-activated protein kinase kinase 2 (Homo sapiens) (UniProt P36507); experiment: Inhibition of recombinant human N-terminal GST/C-terminal His6-tagged MKK2 (2 to 400 residues) expressed in Escherichia coli assessed as remaining activity at 1 uM using MBP as substrate incubated for 30 mins in presence of [gamma-33P]ATP by filter binding method relative to control
[22] = biological target: Serine/threonine-protein kinase tousled-like 1 (Homo sapiens) (UniProt Q9UKI8); experiment: Inhibition of recombinant human N-terminal GST-tagged TLK1 (1 to 766 residues) expressed in Escherichia coli assessed as remaining activity at 1 uM using MBP as substrate incubated for 30 mins in presence of [gamma-33P]ATP by filter binding method relative to control
[23] = species: Homo sapiens; experiment: Inhibition of DGK (unknown origin) at 1 uM

Chain of Mitogen-activated protein kinase 13 (Homo sapiens) (O15264 whole entry): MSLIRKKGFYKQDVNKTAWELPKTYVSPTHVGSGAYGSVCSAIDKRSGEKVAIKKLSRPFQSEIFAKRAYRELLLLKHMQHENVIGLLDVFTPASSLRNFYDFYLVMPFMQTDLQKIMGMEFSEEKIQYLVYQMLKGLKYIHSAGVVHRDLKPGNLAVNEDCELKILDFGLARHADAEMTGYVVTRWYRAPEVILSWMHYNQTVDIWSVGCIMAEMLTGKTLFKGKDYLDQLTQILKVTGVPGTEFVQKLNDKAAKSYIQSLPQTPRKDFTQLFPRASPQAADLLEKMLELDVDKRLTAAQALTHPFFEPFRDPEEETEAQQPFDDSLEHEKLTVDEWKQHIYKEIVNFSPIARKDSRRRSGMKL
Chain of Serine/threonine-protein kinase BRSK2 (Homo sapiens) (Q8IWQ3 whole entry, the tested form may be a part): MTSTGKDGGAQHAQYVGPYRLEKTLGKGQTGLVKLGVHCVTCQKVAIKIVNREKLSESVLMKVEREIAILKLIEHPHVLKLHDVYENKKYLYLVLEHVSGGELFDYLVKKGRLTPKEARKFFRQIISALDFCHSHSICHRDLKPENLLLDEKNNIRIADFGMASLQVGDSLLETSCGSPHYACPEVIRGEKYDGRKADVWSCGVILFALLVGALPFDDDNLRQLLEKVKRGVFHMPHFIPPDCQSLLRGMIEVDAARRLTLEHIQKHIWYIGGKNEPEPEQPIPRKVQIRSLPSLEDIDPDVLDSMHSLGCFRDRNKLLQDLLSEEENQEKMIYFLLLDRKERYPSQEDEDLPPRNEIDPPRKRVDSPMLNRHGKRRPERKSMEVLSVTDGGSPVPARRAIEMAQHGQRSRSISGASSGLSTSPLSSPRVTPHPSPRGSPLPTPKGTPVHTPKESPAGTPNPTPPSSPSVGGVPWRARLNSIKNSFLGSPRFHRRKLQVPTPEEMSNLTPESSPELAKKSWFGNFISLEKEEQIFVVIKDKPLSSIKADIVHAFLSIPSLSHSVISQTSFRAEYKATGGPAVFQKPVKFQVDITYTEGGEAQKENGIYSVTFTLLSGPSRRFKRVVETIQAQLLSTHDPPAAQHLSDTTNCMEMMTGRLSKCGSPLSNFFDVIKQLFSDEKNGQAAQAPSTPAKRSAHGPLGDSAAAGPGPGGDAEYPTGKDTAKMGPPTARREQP
Chain of Serine/threonine-protein kinase tousled-like 1 (Homo sapiens) (Q9UKI8 whole entry, the tested form may be a part): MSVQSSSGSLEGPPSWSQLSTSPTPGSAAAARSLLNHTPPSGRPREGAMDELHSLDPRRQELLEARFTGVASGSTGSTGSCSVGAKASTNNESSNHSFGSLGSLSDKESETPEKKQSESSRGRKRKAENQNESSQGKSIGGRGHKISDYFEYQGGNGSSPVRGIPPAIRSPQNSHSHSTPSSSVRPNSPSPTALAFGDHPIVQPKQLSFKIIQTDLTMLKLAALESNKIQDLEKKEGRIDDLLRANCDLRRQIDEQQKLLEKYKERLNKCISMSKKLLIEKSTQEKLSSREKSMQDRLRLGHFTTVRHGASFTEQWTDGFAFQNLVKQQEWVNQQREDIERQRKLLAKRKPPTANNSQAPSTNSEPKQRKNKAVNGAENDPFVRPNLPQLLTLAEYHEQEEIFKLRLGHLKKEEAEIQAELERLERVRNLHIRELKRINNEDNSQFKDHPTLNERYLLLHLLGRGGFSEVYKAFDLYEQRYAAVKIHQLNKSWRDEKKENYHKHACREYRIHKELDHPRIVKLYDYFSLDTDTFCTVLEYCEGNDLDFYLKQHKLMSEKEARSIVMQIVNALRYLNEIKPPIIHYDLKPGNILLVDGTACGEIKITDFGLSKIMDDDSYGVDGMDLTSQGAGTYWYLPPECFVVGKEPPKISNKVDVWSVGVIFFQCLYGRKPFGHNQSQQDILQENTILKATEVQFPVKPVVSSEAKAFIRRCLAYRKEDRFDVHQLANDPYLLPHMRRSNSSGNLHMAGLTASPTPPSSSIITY
Chain of Vascular endothelial growth factor receptor 2 (Homo sapiens) (P35968 whole entry): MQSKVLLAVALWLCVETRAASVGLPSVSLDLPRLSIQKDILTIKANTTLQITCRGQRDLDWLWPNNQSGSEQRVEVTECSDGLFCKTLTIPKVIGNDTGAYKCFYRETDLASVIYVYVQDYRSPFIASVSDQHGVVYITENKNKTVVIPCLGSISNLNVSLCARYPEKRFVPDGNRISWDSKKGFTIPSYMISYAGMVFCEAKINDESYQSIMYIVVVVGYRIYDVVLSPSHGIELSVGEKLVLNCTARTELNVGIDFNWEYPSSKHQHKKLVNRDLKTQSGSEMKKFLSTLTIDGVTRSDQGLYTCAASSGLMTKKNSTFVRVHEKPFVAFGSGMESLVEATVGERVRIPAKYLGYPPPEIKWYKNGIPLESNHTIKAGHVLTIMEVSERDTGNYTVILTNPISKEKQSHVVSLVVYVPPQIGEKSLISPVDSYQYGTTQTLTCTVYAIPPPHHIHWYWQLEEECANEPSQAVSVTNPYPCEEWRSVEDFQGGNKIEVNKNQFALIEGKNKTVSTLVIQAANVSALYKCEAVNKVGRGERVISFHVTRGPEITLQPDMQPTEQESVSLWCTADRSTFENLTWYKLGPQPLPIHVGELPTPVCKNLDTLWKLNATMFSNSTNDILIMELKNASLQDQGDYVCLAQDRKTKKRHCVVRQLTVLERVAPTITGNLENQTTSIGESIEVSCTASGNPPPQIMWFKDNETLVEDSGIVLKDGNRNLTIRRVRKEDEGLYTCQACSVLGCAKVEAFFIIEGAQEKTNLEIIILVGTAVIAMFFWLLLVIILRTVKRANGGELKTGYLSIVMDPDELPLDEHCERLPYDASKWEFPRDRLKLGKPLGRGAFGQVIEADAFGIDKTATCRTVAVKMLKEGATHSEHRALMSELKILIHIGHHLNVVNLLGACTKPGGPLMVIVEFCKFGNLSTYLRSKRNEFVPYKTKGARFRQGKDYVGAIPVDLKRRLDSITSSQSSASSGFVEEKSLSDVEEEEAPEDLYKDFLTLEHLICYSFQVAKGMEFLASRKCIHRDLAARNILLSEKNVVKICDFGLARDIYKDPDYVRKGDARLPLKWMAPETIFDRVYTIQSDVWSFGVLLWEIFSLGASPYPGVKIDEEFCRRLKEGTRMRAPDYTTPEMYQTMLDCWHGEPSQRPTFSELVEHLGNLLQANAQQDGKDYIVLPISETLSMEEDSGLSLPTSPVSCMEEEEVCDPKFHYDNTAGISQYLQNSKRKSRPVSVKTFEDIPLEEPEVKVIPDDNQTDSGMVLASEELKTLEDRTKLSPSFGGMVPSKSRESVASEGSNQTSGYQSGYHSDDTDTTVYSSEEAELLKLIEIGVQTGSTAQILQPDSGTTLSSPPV
Chain of Serine/threonine-protein kinase PLK3 (Homo sapiens) (Q9H4B4 whole entry, looked up, the tested form may be a part): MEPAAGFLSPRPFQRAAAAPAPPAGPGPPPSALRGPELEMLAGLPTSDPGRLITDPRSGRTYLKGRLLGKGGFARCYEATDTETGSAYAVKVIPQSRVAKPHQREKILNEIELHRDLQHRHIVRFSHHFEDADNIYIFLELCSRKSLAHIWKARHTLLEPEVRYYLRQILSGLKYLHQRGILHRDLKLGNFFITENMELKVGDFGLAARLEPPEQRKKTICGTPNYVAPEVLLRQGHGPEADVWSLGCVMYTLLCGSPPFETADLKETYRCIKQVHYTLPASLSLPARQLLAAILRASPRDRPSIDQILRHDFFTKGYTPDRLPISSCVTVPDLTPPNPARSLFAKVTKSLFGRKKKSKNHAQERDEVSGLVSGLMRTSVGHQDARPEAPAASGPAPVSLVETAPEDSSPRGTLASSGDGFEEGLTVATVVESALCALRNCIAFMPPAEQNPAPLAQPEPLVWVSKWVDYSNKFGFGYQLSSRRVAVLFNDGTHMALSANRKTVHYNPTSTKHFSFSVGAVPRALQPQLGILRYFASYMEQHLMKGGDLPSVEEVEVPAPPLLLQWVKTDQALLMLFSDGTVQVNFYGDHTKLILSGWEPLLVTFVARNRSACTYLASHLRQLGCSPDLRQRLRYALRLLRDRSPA
Chain of Dual specificity mitogen-activated protein kinase kinase 2 (Homo sapiens) (P36507 whole entry, the tested form may be a part): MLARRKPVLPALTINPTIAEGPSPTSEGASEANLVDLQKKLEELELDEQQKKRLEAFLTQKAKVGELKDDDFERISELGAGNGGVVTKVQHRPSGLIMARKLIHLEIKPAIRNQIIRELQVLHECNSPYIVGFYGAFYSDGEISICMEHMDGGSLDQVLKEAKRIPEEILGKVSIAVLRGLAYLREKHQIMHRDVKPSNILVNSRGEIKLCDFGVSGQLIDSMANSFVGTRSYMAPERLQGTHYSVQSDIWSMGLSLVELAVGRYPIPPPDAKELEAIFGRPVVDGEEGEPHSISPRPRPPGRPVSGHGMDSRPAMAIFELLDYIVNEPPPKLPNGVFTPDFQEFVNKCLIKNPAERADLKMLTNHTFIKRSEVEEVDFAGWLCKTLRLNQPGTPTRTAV

CC(C)(O)CNc1ncc(-c2ccnc(Nc3ccnc(Cl)c3)n2)c(CC2CC2)n1
inhibition [1]: inactive | Activity [2]: 98% | IC50 [3]: > 10000 nM | inhibition [4]: inactive | inhibition [5]: inactive | inhibition [6]: inactive | Activity [7]: 125% | inhibition [8]: inactive | inhibition [9]: inactive | inhibition [10]: inactive | Activity [11]: 112% | Activity [12]: 105% | inhibition [13]: inactive | Activity [14]: 82% | inhibition [15]: inactive | Activity [16]: 97% | inhibition [17]: inactive | inhibition [18]: inactive | inhibition [19]: inactive | IC50 [20]: 2680 nM | Activity [21]: 111% | Activity [22]: 100% | inhibition [23]: inactive
